# Measurements from different studies.
# Target: Serine/threonine-protein kinase PRP4 homolog (PRPF4B, Homo sapiens, UniProt Q13523)
SMILES,test,conditions,remaining binding
CN(CCCC(F)(F)F)c1nccc(-c2cnn3ncccc23)n1,binding,1 µM,100%
COc1ncc2cc3ccccc3nc2c1C#N,"cell-free assay, competition with immobilised ligand",5 µM,100%
C[C@@H]1CN(c2cc(-c3nn(C)c4ccc(OC5(C)CC5)cc34)ncn2)C[C@H](C)O1,"cell-free assay, competition with immobilised ligand",1 µM,100%
O=C(c1ccc(Nc2ncc(Cl)c(-c3cc4ccccc4s3)n2)cc1)N1CCC(N2CCCC2)CC1,"binding, competition with immobilised ligand",1 µM,3.7%
N[C@@H]1CCN(c2nccc(-c3cnn4ncccc34)n2)C1,binding,1 µM,100%
O=C(Nc1c[nH]nc1C(=O)NC1CCNCC1)c1cc(F)cc(F)c1,"binding, competition with immobilised ligand",1 µM,82%
F[C@@H]1CCN(c2nccc(-c3cnn4ncccc34)n2)C1,binding,1 µM,100%
O=C(c1ccc(Nc2nccc(-c3cc4ccccc4s3)n2)cc1)N1CCC(N2CCCC2)CC1,"binding, competition with immobilised ligand",1 µM,6.3%
CN(c1nccc(-c2cnn3ncccc23)n1)C1CC1,binding,1 µM,100%
C[C@@H](c1ccc(-n2cnc3c(N)ncnc32)cc1)N1CCc2nn(C)c(Cc3ccccc3)c2C1=O,"binding, competition with immobilised ligand",0.1 µM,100%
O=C(c1ccc(Nc2ncc(Cl)c(-c3ccc(Cl)s3)n2)cc1)N1CCC(N2CCCC2)CC1,"binding, competition with immobilised ligand",1 µM,19%
Cc1cnn2ncc(-c3ccnc(N(C)C)n3)c2c1,binding,1 µM,94%
Cc1nccc(COC(=O)N2C[C@@H]3[C@@H](CNC(=O)c4ccc5[nH]nnc5c4)[C@@H]3C2)n1,"cell-free assay, competition with immobilised ligand",1 µM,95%
Nc1ncc2c(n1)-c1c([nH]c3ccc(C#CC4CC4)cc13)CCCC2,"binding, competition with immobilised ligand",1 µM,80%
C[C@@H]1CN(c2cc(-c3n[nH]c4ccc(OC5(C)CC5)cc34)ncn2)C[C@H](C)O1,"cell-free assay, competition with immobilised ligand",0.1 µM,83%
C=CC(=O)N1CCC(C(=O)NCC(=O)N2CCN(c3nc(-c4cnc(N)nc4C(F)F)nc(N4CCOCC4)n3)CC2)CC1,"binding, competition with immobilised ligand",1 µM,100%
O=c1nc(-c2ccccn2)sc2ccccc12,"binding, competition with immobilised ligand",1 µM,71%
CC1CCCN1c1nccc(-c2cnn3ncccc23)n1 (stereo not shown),binding,1 µM,100%
Cc1c(NC(=O)c2cc(C(N)=O)nc3cc(F)ccc23)c(C(F)(F)F)nn1Cc1ccc(C(C)(C)C)cc1,"cell-free assay, competition with immobilised ligand",1 µM,73%
COc1cnc(Nc2cccc(S(N)(=O)=O)c2)nc1N1CCN(c2ccccc2)C(=O)C1,"binding, competition with immobilised ligand",1 µM,100%
C[C@H]1CCN(c2nccc(-c3cnn4ncccc34)n2)C1,binding,1 µM,53%
CC(C)(O)c1cncc(-c2nc3ccc(F)cc3n2C2CC2)c1,"cell-free assay, competition with immobilised ligand",1 µM,58%
